Assay results gathered from unrelated publications.
Compare with care: the assays were run in different laboratories.
Target: Protein kinase C epsilon type (PRKCE, Homo sapiens, UniProt Q02156)
Sequence (Q02156 1-737, as in one of the studies): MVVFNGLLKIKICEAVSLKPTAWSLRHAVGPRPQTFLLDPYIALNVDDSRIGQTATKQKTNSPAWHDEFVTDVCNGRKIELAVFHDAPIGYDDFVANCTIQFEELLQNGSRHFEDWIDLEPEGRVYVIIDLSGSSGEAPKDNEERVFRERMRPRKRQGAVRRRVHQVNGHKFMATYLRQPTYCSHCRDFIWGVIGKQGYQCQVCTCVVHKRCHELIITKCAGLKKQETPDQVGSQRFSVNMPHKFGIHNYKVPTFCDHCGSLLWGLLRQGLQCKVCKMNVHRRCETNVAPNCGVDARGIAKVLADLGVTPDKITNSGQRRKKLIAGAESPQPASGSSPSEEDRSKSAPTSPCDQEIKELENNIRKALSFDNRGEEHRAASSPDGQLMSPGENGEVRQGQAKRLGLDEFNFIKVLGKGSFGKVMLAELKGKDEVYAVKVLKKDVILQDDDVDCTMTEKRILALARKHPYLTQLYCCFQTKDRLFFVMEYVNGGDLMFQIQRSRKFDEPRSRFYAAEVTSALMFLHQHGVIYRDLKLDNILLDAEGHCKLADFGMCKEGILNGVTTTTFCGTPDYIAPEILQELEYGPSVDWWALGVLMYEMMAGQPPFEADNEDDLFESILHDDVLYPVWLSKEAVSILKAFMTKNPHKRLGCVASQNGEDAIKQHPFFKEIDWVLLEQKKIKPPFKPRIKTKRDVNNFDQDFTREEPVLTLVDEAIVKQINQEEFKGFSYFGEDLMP

| SMILES | test | setting | remaining binding [%] |
| --- | --- | --- | --- |
| c1cnn2ncc(-c3ccnc(N4CCC45COC5)n3)c2c1 | binding | 1 µM | 100 |
| COc1cnc(Nc2cccc(S(N)(=O)=O)c2)nc1N1CCN(c2ccccc2)CC1 | binding, competition with immobilised ligand | 1 µM | 100 |
| CN(c1nccc(-c2cnn3ncccc23)n1)C1CC1 | binding | 1 µM | 83 |
| C[C@@H](c1ccc(-n2cnc3c(N)ncnc32)cc1)N1CCc2nn(C)c(Cc3ccccc3)c2C1=O | binding, competition with immobilised ligand | 0.1 µM | 74 |
| COCCOc1nc(-c2ccc(Cl)nc2)nc2c1CN(C(=O)c1ncn3ccccc13)CC2 | cell-free assay, competition with immobilised ligand | 0.1 µM | 89 |
| F[C@@H]1CCN(c2nccc(-c3cnn4ncccc34)n2)C1 | binding | 1 µM | 88 |
| CS(=O)(=O)N1CCCC(NC(=O)[C@H](CCC2CCCCC2)NC(=O)c2ccc(CNc3ncnc4c3nnn4-c3ccccc3)cc2)C1 (some centres unmarked) | cell-free assay, competition with immobilised ligand | 0.1 µM | 63 |
| c1cncc(-c2cccc(Nc3nccc(NC4CCCCC4)n3)c2)c1 | binding, competition with immobilised ligand | 10 µM | 46 |
| CCS(=O)(=O)c1cc2cc(C[C@](O)(CC(C)(C)c3ccc(F)cc3C(N)=O)C(F)(F)F)[nH]c2cn1 | cell-free assay, competition with immobilised ligand | 1 µM | 96 |
| C[C@@H]1CCN(c2nccc(-c3cnn4ncccc34)n2)C1 | binding | 1 µM | 100 |
| Nc1ncc2c(n1)-c1c([nH]c3ccc(C#CC4CC4)cc13)CCCC2 | binding, competition with immobilised ligand | 1 µM | 98 |
| O=C(NCCCN1CCOCC1)c1ccc(Nc2nccc(-c3cc4ccccc4s3)n2)cc1 | binding, competition with immobilised ligand | 1 µM | 71 |
| O=C(Nc1ccc(Oc2ccc(F)cc2)cc1)N1CCc2ncccc2[C@H]1c1ccc(F)cc1 | cell-free assay, competition with immobilised ligand | 1 µM | 100 |
| CN(C)c1nccc(-c2cnn3ncccc23)n1 | binding | 1 µM | 100 |
| O=C(c1ccc(Nc2ncc(Cl)c(-c3cc4ccccc4s3)n2)cc1)N1CCC(N2CCCC2)CC1 | binding, competition with immobilised ligand | 1 µM | 50 |
| O=C(N[C@H]1CCCCC/C=C\C2C[C@@]2(C(=O)O)NC(=O)[C@@H]2C[C@@H](Oc3ccncc3)CN2C1=O)OC1CCCC1 (some centres unmarked) | cell-free assay, competition with immobilised ligand | 1 µM | 100 |
| N[C@H]1CCN(c2nccc(-c3cnn4ncccc34)n2)C1 | binding | 1 µM | 100 |
| CN(c1ccnc(CNc2nc(Nc3ccc4c(c3)CC(=O)N4)ncc2C(F)(F)F)n1)S(C)(=O)=O | cell-free assay, competition with immobilised ligand | 1 µM | 50 |
| C[C@@H]1CN(c2ccc3ncc(-c4ccc5[nH]nc(C6CC6)c5c4)n3n2)C[C@H](C)O1 | binding, competition with immobilised ligand | 0.5 µM | 64 |
| O=C(Nc1c[nH]nc1C(=O)NC1CCNCC1)c1cc(F)cc(F)c1 | binding, competition with immobilised ligand | 1 µM | 70 |
| CC(C)(C)c1ccc(-c2nc(CBr)nn2-c2cccc(O)c2)cc1 | cell-free assay, competition with immobilised ligand | 10 µM | 73 |
| CN(CCCC(F)(F)F)c1nccc(-c2cnn3ncccc23)n1 | binding | 1 µM | 82 |
| Cc1c[nH]c2nccc(Oc3c(F)cc(Nc4cc(Cl)nc(N)n4)cc3F)c12 | cell-free assay, competition with immobilised ligand | 0.1 µM | 96 |
| O=C(c1ccc(Nc2nccc(-c3cc4ccccc4s3)n2)cc1)N1CCC(N2CCCC2)CC1 | binding, competition with immobilised ligand | 1 µM | 68 |
| CN(C(=O)c1ccccc1)c1cc(N(C)c2ccc3c(c2)CCc2ccc(C(=O)NCCN4CCOCC4)cc2C3=O)ccc1F | cell-free assay, competition with immobilised ligand | 1 µM | 87 |
| C=CC(=O)N1CCC(C(=O)NCC(=O)N2CCN(c3nc(-c4cnc(N)nc4C(F)F)nc(N4CCOCC4)n3)CC2)CC1 | binding, competition with immobilised ligand | 1 µM | 79 |
